Measurements as given in paper PMC3152441 (Chemistry & biology, 2011).

Key:
[1] = Cell viability under diverse cell treatments; format: cell-based
[2] = system: IκBα; experiment: γ-tri-DAP-induced expression of NF-κB target gene IκBα; format: cell-based
[3] = system: NF-κB, MAPK and Akt signalings; experiment: γ-tri-DAP-dependent signaling; format: cell-based
[4] = system: TLR1, 2, 4, 5, 6 and 8; experiment: THP.1 macrophage NF-κB/AP-1-inducible SEAP reporter, TLR agonists; format: cell-based, Human; conditions: 5 μM compound, 24 h, PMA-differentiated THP.1
Method in brief: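 PMA-differentiated THP.1 cells carrying NF-κB-driven SEAP were cultured ± 5 μM test compound with TLR inducers: 0.5 μg/ml Pam3CSK4, heat-killed Listeria monocytogenes (HKLM), 1 μg/ml FSL-1, 0.5 μg/ml LPS, 0.5 μg/ml flagellin or 1 μg/ml ssRNA40. Supernatant SEAP was measured after 24 h, as % of inducer alone. Mean ± SEM, n=2.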

[5] = system: non-canonical NF-κB activation induced by BAFF; experiment: 697 pre-B leukemia cells NF-κB-luciferase reporter, BAFF; format: cell-based; conditions: 697 cells, 10 μM compound, 100 ng/ml BAFF, 24h
Method in brief: (§1)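 697 cells stably carrying an NF-κB-luciferase reporter were cultured with or without 10 μM test compound plus inducer: 100 ng/ml BAFF or 5 μM ODN2006 as TLR9 ligand. Luciferase activity was read 24 h later. Mean ± SD, n=3.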

[6] = molecular target: T1, TLR9 (Homo sapiens, UniProt Q9NR96); experiment: 697 pre-B leukemia cells NF-κB-luciferase reporter, CpG DNA; format: cell-based; conditions: 697 cells, 10 μM compound, 5 μM ODN2006, 24h
T1 sequence (Q9NR96 26-1032): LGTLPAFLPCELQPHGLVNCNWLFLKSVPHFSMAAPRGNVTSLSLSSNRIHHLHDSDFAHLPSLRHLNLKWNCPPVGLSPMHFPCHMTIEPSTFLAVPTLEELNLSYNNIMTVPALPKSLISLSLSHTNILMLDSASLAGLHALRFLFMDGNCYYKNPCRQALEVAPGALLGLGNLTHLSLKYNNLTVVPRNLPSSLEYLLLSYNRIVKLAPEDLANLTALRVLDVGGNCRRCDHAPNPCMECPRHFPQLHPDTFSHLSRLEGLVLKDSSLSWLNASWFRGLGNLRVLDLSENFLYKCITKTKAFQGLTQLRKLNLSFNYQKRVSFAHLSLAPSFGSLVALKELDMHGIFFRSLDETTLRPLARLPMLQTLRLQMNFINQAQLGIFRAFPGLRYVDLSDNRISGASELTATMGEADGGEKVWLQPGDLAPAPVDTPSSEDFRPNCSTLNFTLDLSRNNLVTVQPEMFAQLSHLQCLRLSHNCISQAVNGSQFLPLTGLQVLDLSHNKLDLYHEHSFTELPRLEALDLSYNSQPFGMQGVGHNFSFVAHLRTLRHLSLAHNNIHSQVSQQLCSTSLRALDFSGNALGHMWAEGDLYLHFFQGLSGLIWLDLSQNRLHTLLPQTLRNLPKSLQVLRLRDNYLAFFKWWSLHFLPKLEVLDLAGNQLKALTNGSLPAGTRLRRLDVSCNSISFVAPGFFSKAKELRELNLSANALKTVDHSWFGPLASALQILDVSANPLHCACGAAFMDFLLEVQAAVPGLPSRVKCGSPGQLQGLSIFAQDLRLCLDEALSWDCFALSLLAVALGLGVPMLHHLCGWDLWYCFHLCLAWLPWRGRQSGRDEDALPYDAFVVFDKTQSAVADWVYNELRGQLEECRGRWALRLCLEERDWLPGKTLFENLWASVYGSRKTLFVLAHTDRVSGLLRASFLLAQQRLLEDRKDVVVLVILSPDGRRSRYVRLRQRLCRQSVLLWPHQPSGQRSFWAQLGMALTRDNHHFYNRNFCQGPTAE
Method in brief: as §1

[7] = system: RIG-I/MDA-5, IRF3; experiment: HEK293T ISRE-driven luciferase reporter, other interferon response stimuli; format: cell-based; conditions: 5 μM compound; poly(I:C), poly(dA:dT), Sendai virus
Method in brief: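 HEK293T cells stably expressing an ISRE-driven luciferase reporter were cultured ± 5 μM test compound with 1 μg/ml poly(I:C) (LyoVec lipid transfection), 1 μg/ml poly(dA:dT) (LyoVec) or Sendai virus. Luciferase was measured after 24 h. Mean ± SD, n=4.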

[8] = system: inflammasomes; experiment: IL-1β secretion induced by inflammasome activators; format: cell-based; conditions: 5 μM compound; MSU, poly(dA:dT), LPS plus ATP, S. typhimurium
Method in brief: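 RAW264.7 macrophages were treated with 5 μM test compound, with LPS pre-treatment to induce pro-IL-1β synthesis. Supernatants were taken at 2 h (Salmonella) or 4 h (others). IL-1β by ELISA. Mean ± SD, n=3.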

[9] = system: NOD1 signaling; experiment: Gene transfection experiments in HEK 293T-NF-κB-luciferase cells; format: cell-based
Method in brief: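 HEK293T NF-κB-luciferase cells were transfected with NOD1, RIP2, XIAP or GFP plasmids in various combinations. After 24 h, cells were cultured ± 3.5 μg/ml γ-tri-DAP, ± 10 μM test compound, or both, for 24 h. Luciferase was normalised to GFP-transfected cells (100%). Mean ± SD, n=4.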

[10] = system: Bcl-XL and Bid; experiment: Ni/NTA pull-down of purified His6-tagged control proteins; conditions: purified protein, 20 μM compound
Method in brief: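 Purified His6-Bcl-XL or His6-Bid (≈0.4 ug) was pre-incubated 60 min with 20 μM test compound, with DMSO as control. Ni-NTA agarose beads were added and incubated overnight at 4°C. Pulled-down protein was immunoblotted with anti-His antibody. Bands were quantified relative to the DMSO control.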

[11] = molecular target: NOD2 (Homo sapiens, UniProt Q9HC29); experiment: Subcellular fractionation of MCF-7 cells stably expressing epitope-tagged NOD2; format: cell-based; conditions: MCF-7 cells expressing NOD2
NOD2, sequence (Q9HC29 whole entry): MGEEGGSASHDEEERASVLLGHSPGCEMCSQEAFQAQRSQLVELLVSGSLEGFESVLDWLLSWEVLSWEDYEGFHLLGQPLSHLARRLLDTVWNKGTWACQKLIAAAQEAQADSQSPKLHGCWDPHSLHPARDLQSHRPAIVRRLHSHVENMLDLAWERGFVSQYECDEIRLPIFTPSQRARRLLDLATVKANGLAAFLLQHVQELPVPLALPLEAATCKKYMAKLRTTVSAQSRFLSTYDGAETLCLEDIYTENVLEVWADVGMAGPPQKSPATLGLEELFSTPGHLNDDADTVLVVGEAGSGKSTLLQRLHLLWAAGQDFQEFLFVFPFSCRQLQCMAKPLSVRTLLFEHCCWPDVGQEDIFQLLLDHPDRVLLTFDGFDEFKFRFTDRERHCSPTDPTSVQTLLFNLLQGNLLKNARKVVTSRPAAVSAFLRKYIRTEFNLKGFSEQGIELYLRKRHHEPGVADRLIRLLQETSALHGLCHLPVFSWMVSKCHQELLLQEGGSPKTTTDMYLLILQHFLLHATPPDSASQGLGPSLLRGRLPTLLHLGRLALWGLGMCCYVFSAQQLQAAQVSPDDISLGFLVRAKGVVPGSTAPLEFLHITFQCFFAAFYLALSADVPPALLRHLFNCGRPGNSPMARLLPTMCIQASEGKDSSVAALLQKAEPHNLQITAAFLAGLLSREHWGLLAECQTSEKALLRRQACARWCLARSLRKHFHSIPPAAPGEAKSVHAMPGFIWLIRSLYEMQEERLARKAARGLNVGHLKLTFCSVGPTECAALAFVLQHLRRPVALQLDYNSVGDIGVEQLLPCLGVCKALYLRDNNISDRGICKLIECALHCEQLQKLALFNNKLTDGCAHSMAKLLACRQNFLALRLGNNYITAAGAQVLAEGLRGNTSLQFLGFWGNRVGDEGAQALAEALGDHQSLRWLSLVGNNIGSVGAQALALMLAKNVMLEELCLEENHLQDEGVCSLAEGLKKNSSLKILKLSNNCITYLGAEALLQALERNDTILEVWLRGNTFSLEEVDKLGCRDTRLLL

Cc1ccc(S(=O)(=O)n2c(N)nc3ccccc32)cc1 [CID-1088438]
Cell viability [1]: not affected
γ-tri-DAP-induced expression of IκBα at the mRNA level [2]: inhibited
Akt survival pathway [3]: without affecting
γ-tri-DAP-dependent activation of MAPK (p38 phosphorylation) [3]: inhibits
γ-tri-DAP-dependent activation of NF-κB (IκBα phosphorylation and degradation) [3]: inhibits
NF-κB-inducible SEAP activity induced by TLR agonists [4]: No inhibitory effects
non-canonical NF-κB activation induced by BAFF [5]: not inhibited
NF-κB activity induced by TLR9 ligand CpG DNA [6]: did not inhibit
ISRE-driven reporter gene activity induced by other interferon response stimuli [7]: no inhibition
IL-1β secretion induced by various inflammasome activators [8]: did not inhibit
site of action in NOD1 signaling (NOD1, RIP2, XIAP transfection) ([9]; 10 μM compound, 24 hrs): targets NOD1 signaling upstream of RIP2
impact in cells over-expressing IKKγ/NEMO, MYD88, FLIP, CARD6, APAF1 or NLRC4 ([9]; data not shown): No significant impact
binding of His6-tagged control proteins Bcl-XL and Bid to Ni/NTA [10]: without affecting
NOD2 compartmentalization [11]: No changes
